The source of these data is ChEMBL document CHEMBL3860034, “Development of Potent and Selective S. aureus Sortase A Inhibitors Based on Peptide Macrocycles” (ACS Med Chem Lett, 2016).

As a reminder, the Ki is the dissociation constant of the complex between target and ligand, obtained from inhibition or displacement. A word on the Kd: it is the free concentration of one partner at which half of the binding sites on the other are occupied at equilibrium, for simple one-to-one binding. Read a high Kd as a looser complex. Usually IC50 stands for the concentration that gives 50% inhibition.

Calls of active or inactive are those of the source. The rule behind the calls is not given here. *1 amine or outer side, *2 acyl side, *3 side chain or, on linkers, in order; H or OH if unused. Where a SMILES comes first, the peptide text is derived from it. Bridges are numbered along the chain shown (N, C = ends). TBMB = c1c(C[*:1])cc(C[*:3])cc1C[*:2]

Assay [1] has as its target T1, Sortase A (Staphylococcus aureus, UniProt Q9S446).
T1 sequence (Q9S446 whole entry): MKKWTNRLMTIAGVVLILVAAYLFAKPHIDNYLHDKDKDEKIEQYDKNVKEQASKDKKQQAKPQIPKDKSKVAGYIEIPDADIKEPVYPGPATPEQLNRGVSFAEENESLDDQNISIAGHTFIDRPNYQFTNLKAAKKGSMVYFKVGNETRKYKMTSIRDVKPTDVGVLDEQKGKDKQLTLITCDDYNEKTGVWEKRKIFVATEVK
The experiment in a line: Inhibition of Staphylococcus aureus His6-biotinylated SrtA expressed in Escherichia coli XL1-blue using Dabcyl-LPETG-Edans as substrate assessed as residual activity by fluorescence assay. The gist of the method:
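(His)6-SrtA26−206 from E. coli XL1-blue, purified by Ni affinity and gel filtration. Enzyme at 2.5 μM incubated with varied peptide concentrations (up to 300 μM). Residual activity measured with 20 μM Dabcyl-LPETG-Edans and 200 μM triglycine in 50 mM Tris-Cl pH 7.4, 150 mM NaCl, 5 mM CaCl2, 0.1% BSA, 37 °C. Fluorescence read at ex 350/em 480 nm. Ki from Supporting Information equations; at least three measurements.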

Assay [2] addresses T1, Sortase A. The experiment in a line: Binding affinity to Staphylococcus aureus His6-biotinylated SrtA expressed in Escherichia coli XL1-blue using fluorescein-tagged compound after 15 mins by fluorescence polarization. The procedure, abridged:
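Serial dilutions of SrtA mixed with 200 nM fluorescein-labeled bicyclic peptide in 50 mM Tris-Cl pH 7.4, 150 mM NaCl, 5 mM CaCl2; 15 min at room temperature. Fluorescence polarization read at 485 nm excitation / 535 nm emission. Kd obtained by nonlinear regression of polarization against total SrtA concentration.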
(In general: In fluorescence polarisation assays a small probe gives low polarisation when free and higher when bound to something large.)

Assay [3] deals with Urokinase-type plasminogen activator (Homo sapiens, UniProt P00749). The experiment in a line: Inhibition of human uPA using fluorogenic Z-Gly-Gly-Arg-AMC as substrate.
Assay [4] in a line: Inhibition of recombinant Staphylococcus aureus SrtA N24 deletion mutant by using abz-LPATG-dnp as substrate.
Assay [5] concerns the target T2, Sortase A (Staphylococcus aureus) (UniProt Q9S446).
T2 sequence (whole entry): T1 sequence (Q9S446 whole entry)
Nature of the assay: (§1) Inhibition of SrtA-mediated incorporation of Fluo-GSLPETGGS substrate to cell wall of Staphylococcus aureus Newman after 24 hrs by fluorescence assay. As to conditions: Staphylococcus aureus subsp. aureus str. Newman.

Assay [6] deals with T1, Sortase A. The assay is described as §1. On the set-up: species or system Staphylococcus aureus subsp. aureus str. Newman.
Assay [7] has as its system Staphylococcus aureus. The experiment in a line: Induction of Fluo-GSLPETGGS substrate transfer to cell wall of SrtA knockout Staphylococcus aureus SKM12 at 1 mM after 24 hrs by fluorescence assay. The format is functional.

As for `CC(C)C[C@@H]1NC(=O)[C@H](CCC(N)=O)NC(=O)[C@@H]2CCCN2C(=O)[C@@H](NC(=O)[C@H](C)N)CSCc2cc3cc(c2)CSC[C@H](NC(=O)[C@@H]2CCCN2C(=O)[C@@H]2CCCN2C1=O)C(=O)N[C@@H](CCCNC(=N)N)NC(=O)[C@H](C(C)C)NC(=O)[C@H](CO)C(=O)N[C@H](C(=O)NCC(N)=O)CSC3`, the Ki in assay [1] is 4.3 µM. Besides, the dissociation constant (Kd) in assay [2] came to 8.8 µM.

Regarding `CC(C)[C@@H]1NC(=O)[C@H](CCC(=O)O)NC(=O)[C@H](Cc2ccc(O)cc2)NC(=O)[C@H](CCCNC(=N)N)NC(=O)[C@@H](CO)NC(=O)[C@H](NC(=O)[C@H](C)N)CSCc2cc3cc(c2)CSC[C@@H](C(=O)NCC(N)=O)NC(=O)[C@@H](C)NC(=O)[C@H](CO)NC(=O)CNC(=O)[C@H](CCCNC(=N)N)NC(=O)CNC(=O)[C@H](CCCNC(=N)N)NC(=O)[C@H](CSC3)NC(=O)[C@H](CC(=O)O)NC1=O`, the affinity in assay [3], expressed as Ki, was 0.053 µM.

Regarding `O=S(=O)(O)c1cccc(-c2nn3c(-c4ccncc4)nnc3s2)c1`, the IC50 in assay [4] is 9.3 µM.

For `CC(C)C[C@@H]1NC(=O)[C@H](CCC(N)=O)NC(=O)[C@@H]2CCCN2C(=O)[C@@H]2CSCc3cc(cc(c3)CSC[C@@H](C(=O)NCC(=O)O)NC(=O)[C@@H]3CCCN3C(=O)[C@@H]3CCCN3C1=O)CSC[C@H](NC(=O)[C@H](C)N)C(=O)N[C@@H](Cc1c[nH]cn1)C(=O)N[C@@H](CO)C(=O)N[C@@H](CCCNC(=N)N)C(=O)N2` (H-ACHSRCPQLPPCG-OH; linker 2-6-12 via TBMB), the Ki in assay [1] came out at 1.1 µM. In assay [5], the inhibition entry is “Dose-dependent effect”. In addition, in assay [6], the IC50 was found to be 167 µM. Besides, the result in assay [7] was Active.

As for `CC(C)C[C@@H]1NC(=O)[C@H](CCC(N)=O)NC(=O)[C@@H]2CCCN2C(=O)[C@@H]2CSCc3cc(cc(c3)CSC[C@@H](C(=O)NCC(N)=O)NC(=O)[C@@H]3CCCN3C(=O)[C@@H]3CCCN3C1=O)CSC[C@H](NC(=O)[C@H](C)N)C(=O)N[C@@H]([C@@H](C)O)C(=O)N[C@@H](CCC(N)=O)C(=O)N[C@@H](CCCNC(=N)N)C(=O)N2` (H-ACTQRCPQLPPCG-NH2; linker 2-6-12 via TBMB), in assay [1], the Ki is 2.4 µM. The compound also showed a Kd in assay [2] of 1.5 µM.
